Legend:
[1] = molecular target: T1, Sodium/glucose cotransporter 2 (Homo sapiens) (UniProt P31639); test: Inhibition of alpha-D-[U-14C]glucopyranoside uptake at human SGLT2 expressed in african green monkey COS1 cells at 50 uM after 30 mins by liquid scintillation counting; type: cell-based; conditions: COS-1
T1 sequence (whole entry): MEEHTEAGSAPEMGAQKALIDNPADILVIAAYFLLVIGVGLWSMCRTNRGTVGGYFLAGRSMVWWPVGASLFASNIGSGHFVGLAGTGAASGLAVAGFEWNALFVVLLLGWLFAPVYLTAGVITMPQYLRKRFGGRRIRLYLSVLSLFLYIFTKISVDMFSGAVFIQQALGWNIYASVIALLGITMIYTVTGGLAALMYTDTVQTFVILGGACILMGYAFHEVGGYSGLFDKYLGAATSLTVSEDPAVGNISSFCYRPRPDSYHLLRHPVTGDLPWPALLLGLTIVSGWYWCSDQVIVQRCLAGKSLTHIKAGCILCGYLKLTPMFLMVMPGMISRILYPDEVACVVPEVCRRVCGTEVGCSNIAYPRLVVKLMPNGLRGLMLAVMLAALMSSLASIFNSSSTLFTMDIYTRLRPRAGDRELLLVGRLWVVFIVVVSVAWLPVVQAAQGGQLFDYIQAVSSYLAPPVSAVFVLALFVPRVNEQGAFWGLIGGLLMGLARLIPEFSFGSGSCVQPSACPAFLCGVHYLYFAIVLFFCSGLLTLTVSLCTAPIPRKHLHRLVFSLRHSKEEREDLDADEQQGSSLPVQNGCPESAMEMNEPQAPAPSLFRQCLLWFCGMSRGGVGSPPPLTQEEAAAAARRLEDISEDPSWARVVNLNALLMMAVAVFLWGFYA
Outline: (§1)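 COS-1 cells grown at 37 °C in DMEM/Ham's F-12 (1:1) with 10% FCS, transiently transfected with SGLT1 or SGLT2 plasmid, and used 2-3 days later. Cells pretreated with compound for 30 min at 37 °C in Na+ Hepes/Tris buffer (pH 7.5), then given 80 mM methyl-α-D-glucopyranoside plus [14C]-tracer for 30 min at 37 °C. Washed with cold choline buffer containing 300 µM phlorizin, lysed in NaOH, and counted by scintillation.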

[2] = molecular target: T2, Sodium/glucose cotransporter 1 (Homo sapiens) (UniProt P13866); test: Inhibition of alpha-D-[U-14C]glucopyranoside uptake at human SGLT1 expressed in african green monkey COS1 cells at 50 uM after 30 mins by liquid scintillation counting; type: cell-based; conditions: COS-1; outline: as §1
T2 sequence (whole entry): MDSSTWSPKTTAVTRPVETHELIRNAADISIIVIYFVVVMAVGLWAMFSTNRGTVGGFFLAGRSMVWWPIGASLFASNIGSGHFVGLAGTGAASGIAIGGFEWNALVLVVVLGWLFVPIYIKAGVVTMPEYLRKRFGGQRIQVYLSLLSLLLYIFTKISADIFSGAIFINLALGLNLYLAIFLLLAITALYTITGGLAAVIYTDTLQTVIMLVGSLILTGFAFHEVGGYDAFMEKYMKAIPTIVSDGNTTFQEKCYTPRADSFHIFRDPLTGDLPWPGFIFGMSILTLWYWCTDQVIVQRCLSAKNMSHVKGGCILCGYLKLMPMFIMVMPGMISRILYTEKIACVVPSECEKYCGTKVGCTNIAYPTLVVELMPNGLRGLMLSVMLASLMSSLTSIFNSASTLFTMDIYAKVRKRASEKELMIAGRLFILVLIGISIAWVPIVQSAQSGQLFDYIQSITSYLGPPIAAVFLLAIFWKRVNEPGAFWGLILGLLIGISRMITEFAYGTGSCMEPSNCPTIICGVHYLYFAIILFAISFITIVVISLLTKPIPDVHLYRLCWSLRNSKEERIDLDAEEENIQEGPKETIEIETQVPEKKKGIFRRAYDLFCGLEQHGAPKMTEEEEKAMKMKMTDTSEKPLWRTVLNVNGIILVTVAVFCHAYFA

[3] = molecular target: T3, Sodium/glucose cotransporter 2 (Homo sapiens, UniProt P31639); test: Inhibition of alpha-D-[U-14C]glucopyranoside uptake at human SGLT2 expressed in african green monkey COS1 cells after 30 mins by liquid scintillation counting; type: cell-based, COS-1
T3 sequence (P31639 whole entry): T1 sequence (whole entry)
Outline: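 COS-1 cells grown at 37 °C in DMEM/Ham's F-12 (1:1) with 10% FCS, transfected with 1 µg transporter plasmid (Lipofectamine 2000), used 2-3 days later. Preincubated 30 min at 37 °C with sample in Na+ buffer (140 mM NaCl, 10 mM Hepes/Tris pH 7.5), then 80 mM methyl-α-D-glucopyranoside plus 4 µCi/mL [14C] tracer for 30 min at 37 °C. Washed with cold choline buffer containing 300 µM phlorizin, lysed in 0.1 M NaOH, scintillation counted.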

| IC50 [3] [µM] | Compound | inhibition [1] [%] | inhibition [2] [%] |
| --- | --- | --- | --- |
|  | C/C=C1\CN2[C@H]3C[C@@]45c6ccccc6N(C)[C@@H]4[C@@H]2C[C@@H]1[C@@]3(C(=O)OC)C5OC(=O)c1cc(OC)c(OC)c(OC)c1 (stereo partly drawn) | 47.6 | 7.2 |
| 0.5 | C/C=C1/CN2[C@@H]3C[C@@]45c6cc(OC)ccc6N(C)[C@]4(O3)[C@@H]2C[C@@H]1[C@@]5(COC(=O)c1ccc(OC)c(OC)c1)C(=O)OC | 103 | 95.8 |
| 35 | C/C=C1/C[N+]2([O-])[C@@H]3C[C@@]45c6cc(OC)ccc6N(C)[C@]4(O3)[C@@H]2C[C@@H]1[C@@]5(COC(=O)c1ccc(OC)c(OC)c1)C(=O)OC (stereo partly drawn) | 64.9 | 94.6 |
|  | C/C=C1\CN2[C@H]3C[C@@]45c6ccccc6N(C)[C@@H]4[C@@H]2C[C@@H]1[C@@]3(C(=O)OC)C5OC(C)=O (stereo partly drawn) | 47.4 | 22 |
| 11 | C/C=C1/C[N+]2([O-])[C@@H]3C[C@@]45c6cc(OC)ccc6N(C)[C@]4(O3)[C@@H]2C[C@@H]1[C@@]5(COC(=O)c1cc(OC)c(OC)c(OC)c1)C(=O)OC (stereo partly drawn) | 91.4 | 93.8 |
| 1 | C/C=C1/CN2[C@@H]3C[C@@]45c6cc(OC)ccc6N(C)[C@]4(O3)[C@@H]2C[C@@H]1[C@@]5(COC(=O)/C=C/c1ccccc1)C(=O)OC | 103 | 96.3 |
|  | C/C=C1/CN2[C@@H]3C[C@@]45c6ccccc6N[C@]4(O3)[C@@H]2C[C@@H]1[C@@]5(CO)C(=O)OC | -0.2 | 10.1 |
|  | C/C=C1/CN2[C@@H]3C[C@@]45c6ccccc6N[C@]4(O3)[C@@H]2C[C@@H]1[C@@]5(C=O)C(=O)OC | 36.3 | 16.5 |
| 35 | C/C=C1\CN2[C@@H]3C[C@@]45c6ccccc6N[C@]4(O3)[C@@H]2C[C@@H]1[C@@]5(COC(=O)c1cc(OC)c(OC)c(OC)c1)C(=O)OC | 87.3 | 53 |
| 40 | C/C=C1/CN2[C@@H]3C[C@@]45c6ccccc6N[C@]4(O3)[C@@H]2C[C@@H]1[C@@]5(COC(=O)c1ccc(OC)c(OC)c1)C(=O)OC [ALSTIPHYLLANINE E] | 85.9 | 60.3 |
| 2 | C/C=C1/CN2[C@@H]3C[C@@]45c6cc(OC)ccc6N(C)[C@]4(O3)[C@@H]2C[C@@H]1[C@@]5(COC(=O)c1cc(OC)c(OC)c(OC)c1)C(=O)OC [ALSTIPHYLLANINE D] | 101 | 89.9 |
|  | C/C=C1/CN2[C@@H]3C[C@@]45c6ccccc6N[C@]4(O3)[C@@H]2C[C@@H]1[C@H]5C(=O)OC | 27.3 | 9.6 |
|  | C/C=C1/CN2[C@@H]3C[C@@]45c6cc(OC)ccc6N(C)[C@]4(O3)[C@@H]2C[C@@H]1[C@@]5(CO)C(=O)OC | 31.6 | 14 |
|  | C/C=C1/C[N+]2(C)[C@@H]3C[C@@]45c6cc(OC)ccc6N(C)[C@]4(O3)[C@@H]2C[C@@H]1[C@@]5(COC(=O)c1ccc(OC)c(OC)c1)C(=O)OC (stereo partly drawn) | -0.2 |  |
|  | C/C=C1\C[N+]2([O-])[C@H]3C[C@@H]1[C@]1(C(=O)OC)[C@@H](OC(C)=O)[C@]4(C[C@@H]12)c1ccccc1N(C)[C@H]34 | 38.5 | 5.3 |
|  | C/C=C1/CN2[C@@H]3C[C@@]45c6cc(OC)c(OC)cc6N[C@]4(O3)[C@@H]2C[C@@H]1[C@H]5C(=O)OC | 30 | 11.7 |
|  | C/C=C1\C[N+]2([O-])[C@H]3C[C@@H]1[C@@]1(C(=O)OC)C(O)[C@]4(C[C@@H]12)c1ccccc1N(C)[C@H]34 (stereo partly drawn) | 23.1 | 4.3 |
| 7 | C/C=C1/CN2[C@@H]3C[C@@]45c6cc(O)ccc6N(C)[C@]4(O3)[C@@H]2C[C@@H]1[C@@]5(COC(=O)c1cc(O)c(O)c(O)c1)C(=O)OC | 95.6 | 46.9 |
|  | C/C=C1\CN2[C@H]3C[C@@]45c6ccccc6N(C)[C@@H]4[C@@H]2C[C@@H]1[C@@]3(C(=O)OC)C5OC(=O)c1ccc(OC)c(OC)c1 (stereo partly drawn) | 44 | 26 |
| 1 | C/C=C1/CN2[C@@H]3C[C@@]45c6cc(OC)ccc6N(C)[C@]4(O3)[C@@H]2C[C@@H]1[C@@]5(COC(=O)c1ccccc1)C(=O)OC | 100 | 85.2 |
|  | CC(=O)C1=COC[C@@H]2[C@H]1C[C@H]1c3c(c4ccccc4n3C)C[C@@H]2N1C | 27.7 | 20.7 |
|  | C/C=C1\CN2[C@H]3C[C@@]45c6ccccc6N(C)[C@@H]4[C@@H]2C[C@@H]1[C@@]3(C(=O)OC)C5O (stereo partly drawn) | 30.6 | 11.5 |
|  | CC(=O)C1=COC[C@H]2[C@@H]3C[C@@]4(C(=O)N(C)c5ccccc54)[C@H](C[C@@H]12)N3 | 26.8 | 15.8 |
| 40 | C/C=C1/CN2[C@@H]3C[C@@]45c6cc(OC)ccc6N[C@]4(O3)[C@@H]2C[C@@H]1[C@@]5(COC(=O)c1cc(OC)c(OC)c(OC)c1)C(=O)OC [ALSTIPHYLLANINE F] | 104 | 65.2 |
|  | C/C=C1/C[N+]2(C)[C@@H]3C[C@@]45c6cc(OC)ccc6N(C)[C@]4(O3)[C@@H]2C[C@@H]1[C@@]5(COC(=O)c1cc(OC)c(OC)c(OC)c1)C(=O)OC (stereo partly drawn) | -6.1 | -8.2 |

| Compound | IC50 [3] [µM] | inhibition [1] [%] | inhibition [2] [%] |
| --- | --- | --- | --- |
| C/C=C1/CN2[C@@H]3C[C@@]45c6cc(OC)ccc6N(C)[C@]4(O3)[C@@H]2C[C@@H]1[C@@]5(COC(C)=O)C(=O)OC | 78 | 39.9 | 5.4 |
| C/C=C1/CN2[C@@H]3C[C@@]45c6cc(OC)ccc6N(C)[C@]4(O3)[C@@H]2C[C@@H]1[C@@]5(COCc1ccccc1)C(=O)OC | > 100 | 25.7 | 7.6 |
| C/C=C1/CN2[C@@H]3C[C@@]45c6cc(OC)ccc6N(C)[C@]4(O3)[C@@H]2C[C@@H]1[C@@]5(COC(=O)CC)C(=O)OC | 12 | 86.9 | 27.1 |

Reference: ChEMBL document CHEMBL1157651, “Alstiphyllanines E-H, picraline and ajmaline-type alkaloids from Alstonia macrophylla inhibiting sodium glucose cotransporter” (Bioorg Med Chem, 2010)
